For this series, the system named is KRAS2 G12D RNA. As to the kind of experiment: CD thermal melting of TO-PNA-peptide:RNA duplexes. The series is classed as binding. Summed up: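 Gel-purified synthetic RNA 20mers were annealed with the test compound at 1 μM each (final) in sodium phosphate, 1.0 M NaCl, 5 mM EDTA, pH 7.2, by heating at 95 °C for 10 min and then cooling for 10 min. CD at 265 nm was tracked over a 25→95 °C ramp at 0.5 °C/min, with baseline slopes subtracted. Tm was taken as the first-derivative maximum (two-state model); n = 3, ± SD.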

Here are results for one substance from article PMC4166030 (Bioconjugate Chemistry, 2014).

“GCCATOTCAGCTCC-AEEA-D(Cys-Ser-Lys-Cys) (disulfide) [TO2]”: the “Tm decrease relative to TO1 (12mer) KRAS2 G12D duplex” value was found to be 2 °C.
